Experimental data collected from several papers.
Compare with care: the assays were run in different laboratories.
Target: Serine/threonine-protein kinase mTOR (MTOR, Homo sapiens, UniProt P42345)

| Compound | observed | technique | concentration | remaining binding |
| --- | --- | --- | --- | --- |
| CN1CCN(c2cnc3c(C4CCN(C(=O)c5ccc(OC(F)(F)F)cc5N)CC4)ncnc3c2)CC1 | cell-free assay | competition with immobilised ligand | 1 µM | 78% |
| O=C(c1ccc(Nc2nccc(-c3cc4ccccc4s3)n2)cc1)N1CCC(N2CCCC2)CC1 | binding | competition with immobilised ligand | 1 µM | 100% |
| CN(C)c1ncc(F)c(-c2cnn3ncccc23)n1 | binding |  | 1 µM | 100% |
| CN(C)CC#Cc1ccc(OCCCc2sc(N3CCc4cccc(C(=O)Nc5nc6ccccc6s5)c4C3)nc2C(=O)O)c(F)c1 | cell-free assay | competition with immobilised ligand | 1 µM | 100% |
| O=C(c1ccc(Nc2ncc(Cl)c(-c3cc4ccccc4s3)n2)cc1)N1CCC(N2CCCC2)CC1 | binding | competition with immobilised ligand | 1 µM | 80% |
| C[C@@H](c1ccc(-n2cnc3c(N)ncnc32)cc1)N1CCc2nn(C)c(Cc3ccccc3)c2C1=O | binding | competition with immobilised ligand | 0.1 µM | 83% |
| FC(F)(F)Oc1cccc(-c2cnc3ccc(-c4ccncc4)nn23)c1 | cell-free assay | competition with immobilised ligand | 5 µM | 42% |
| O=C(O)[C@H]1[C@H](Cn2nnc3ccccc3c2=O)CC[C@@H]1C(=O)c1ccc(OCCC2CCOCC2)cc1 | cell-free assay | competition with immobilised ligand | 1 µM | 100% |
| CC1CCCN1c1nccc(-c2cnn3ncccc23)n1 (stereo not drawn) | binding |  | 1 µM | 95% |
| O=C(Nc1ccc(Oc2ccc(F)cc2)cc1)N1CCc2ncccc2[C@H]1c1ccc(F)cc1 | cell-free assay | competition with immobilised ligand | 1 µM | 100% |
| CN(C)c1nccc(-c2cnc3ncccn23)n1 | binding |  | 1 µM | 79% |
| CNC(=O)[C@@H]1CC[C@@H](n2c(-c3ccc4cnccc4c3)nc3ccc(C(=O)NCc4cccc(C(N)=O)c4)cc32)C1 | binding | competition with immobilised ligand | 1 µM | 66% |
| O=C(O)c1cc(-c2ccc(C3CCNCC3)cc2)c2ccc(-c3ccc(C(F)(F)F)cc3)cc2c1 | cell-free assay | competition with immobilised ligand | 1 µM | 90% |
| CCN1CCN(Cc2ccc(C(=O)Nc3ccc(C)c(Oc4ccc5c(c4)CC(=O)N5)c3)cc2C(F)(F)F)CC1 | binding | competition with immobilised ligand | 1 µM | 100% |
| C[C@H]1CCN(c2nccc(-c3cnn4ncccc34)n2)C1 | binding |  | 1 µM | 100% |
| CNC(=O)Nc1ccc2c(c1)CC[C@@]21OC(=O)N(CC(=O)N(Cc2ccc(F)cc2)[C@@H](C)C(F)(F)F)C1=O | cell-free assay | competition with immobilised ligand | 1 µM | 92% |
| N[C@H]1CCN(c2nccc(-c3cnn4ncccc34)n2)C1 | binding |  | 1 µM | 66% |
| COc1ncc2cc3ccccc3nc2c1C#N | cell-free assay | competition with immobilised ligand | 5 µM | 91% |
| O=C(Nc1c[nH]nc1C(=O)NC1CCNCC1)c1cc(F)cc(F)c1 | binding | competition with immobilised ligand | 1 µM | 100% |
| O=C(NCCCN1CCOCC1)c1ccc(Nc2nccc(-c3cc4ccccc4s3)n2)cc1 | binding | competition with immobilised ligand | 1 µM | 75% |
| F[C@@H]1CCN(c2nccc(-c3cnn4ncccc34)n2)C1 | binding |  | 1 µM | 77% |
